We go through 16 molecules from ChEMBL document CHEMBL4725245, “The synthesis and biological evaluation of nucleobases/tetrazole hybrid compounds: A new class of phosphodiesterase type 3 (PDE3) inhibitors” (Bioorg Med Chem, 2020).

Each structure is given as a SMILES string. pIC50: −log10 of the molar value.

Assay [1] deals with HeLa. As to the kind of experiment: Antiproliferative activity against human HeLa cells assessed as reduction in cell viability after 24 hrs by MTT assay. The assay is classed as functional, cell-based. A digest of the protocol: (§1)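 Cells held in DMEM with 10% heat-inactivated FBS, penicillin and streptomycin at 37 °C, 5% CO2. HeLa seeded at 5000 cells/well or MCF-7 at 10,000 cells/well, grown overnight, then exposed to compounds at 0.0–200.0 µM (two-fold steps) for 24 h. MTT 0.5 mg/mL for 4 h at 37 °C, formazan dissolved in DMSO, absorbance read at 545 nm with 630 nm reference.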
In general terms: Tetrazolium dyes change colour on reduction, which living cells bring about.

For assay [2], the system named is MCF7. Description: Antiproliferative activity against human MCF7 cells assessed as growth inhibition after 24 hrs by MTT assay. The assay is classed as functional, cell-based. Particulars: MCF7, 24 h. A digest of the protocol: as §1
Assay [3] concerns the target cGMP-inhibited 3',5'-cyclic phosphodiesterase 3A (Homo sapiens, UniProt Q14432). Description: Inhibition of human PDE3A expressed in Sf9 cells using cAMP as substrate after 60 mins by IMAP TR-FRET assay. Background: In TR-FRET formats the signal depends on donor and acceptor labels being close together.

cGMP-inhibited 3',5'-cyclic phosphodiesterase 3A, sequence (Q14432 whole entry): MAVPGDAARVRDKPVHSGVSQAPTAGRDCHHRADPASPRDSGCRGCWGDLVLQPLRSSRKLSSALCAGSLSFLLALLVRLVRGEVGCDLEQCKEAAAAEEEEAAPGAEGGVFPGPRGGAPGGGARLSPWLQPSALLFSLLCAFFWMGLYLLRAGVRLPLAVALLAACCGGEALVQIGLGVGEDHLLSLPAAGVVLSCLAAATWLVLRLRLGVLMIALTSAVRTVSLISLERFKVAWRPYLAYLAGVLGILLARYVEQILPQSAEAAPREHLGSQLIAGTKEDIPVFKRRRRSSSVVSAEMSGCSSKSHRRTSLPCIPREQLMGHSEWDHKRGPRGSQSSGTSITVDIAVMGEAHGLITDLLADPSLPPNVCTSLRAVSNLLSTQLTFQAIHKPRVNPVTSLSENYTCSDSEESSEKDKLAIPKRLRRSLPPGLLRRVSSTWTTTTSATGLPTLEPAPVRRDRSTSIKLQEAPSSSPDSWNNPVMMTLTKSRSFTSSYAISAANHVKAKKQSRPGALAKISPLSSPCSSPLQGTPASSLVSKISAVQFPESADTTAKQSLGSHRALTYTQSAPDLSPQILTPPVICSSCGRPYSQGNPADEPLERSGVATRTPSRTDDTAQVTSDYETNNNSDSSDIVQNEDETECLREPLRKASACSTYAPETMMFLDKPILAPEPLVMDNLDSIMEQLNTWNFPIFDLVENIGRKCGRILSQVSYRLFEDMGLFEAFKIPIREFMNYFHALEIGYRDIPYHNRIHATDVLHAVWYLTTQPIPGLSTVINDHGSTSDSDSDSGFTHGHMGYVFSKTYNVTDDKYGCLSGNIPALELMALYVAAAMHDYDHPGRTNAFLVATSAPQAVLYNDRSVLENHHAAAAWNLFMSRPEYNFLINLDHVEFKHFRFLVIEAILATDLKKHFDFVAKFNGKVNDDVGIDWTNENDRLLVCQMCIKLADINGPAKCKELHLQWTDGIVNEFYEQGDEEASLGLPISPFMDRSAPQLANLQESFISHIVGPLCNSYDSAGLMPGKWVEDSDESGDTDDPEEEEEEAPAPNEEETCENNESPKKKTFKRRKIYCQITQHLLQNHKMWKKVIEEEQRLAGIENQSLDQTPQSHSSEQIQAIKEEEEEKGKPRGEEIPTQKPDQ

As for `Nc1nc2c(ncn2CCCOc2ccc(-c3nnn[nH]3)cc2)c(=O)[nH]1`, the negative logarithm of the IC50 (pIC50) (as a rule, −log10 of the IC50, conventionally taken in molar units) in assay [1] is 4.74; in assay [2], 4.59.
As to `Nc1nc2c(ncn2CCCCOc2ccc(-c3nnn[nH]3)cc2)c(=O)[nH]1`, the negative logarithm of the IC50 (pIC50) in assay [1] was 4.17; in assay [2], 4.04.
On to `O=c1ccnc(SCCCOc2ccc(-c3nnn[nH]3)cc2)[nH]1`, for which the negative logarithm of the IC50 (pIC50) in assay [1] is 4.24; in assay [2] it was 4.09.
As for `Cn1cnc2c1c(=O)n(CCCOc1ccc(-c3nnn[nH]3)cc1)c(=O)n2C`, the pIC50 in assay [1] is 4.21; in assay [2], 4.14.
Take `O=c1ccnc(SCCCCOc2ccc(-c3nnn[nH]3)cc2)[nH]1`: the pIC50 in assay [1] is 4.30; in assay [2], 4.17; in assay [3], 8.29.
Taken in the same sequence, the figures for `Cn1c(=O)c2c(ncn2CCCOc2ccc(-c3nnn[nH]3)cc2)n(C)c1=O` were 4.26, 4.13 and 8.23.
As to `Nc1ncnc2c1ncn2CCCOc1ccc(-c2nnn[nH]2)cc1`, the pIC50 is 4.68 in assay [1] and 4.53 in assay [2].
Taken in the same sequence, the figures for `O=c1cnn(CCCCOc2ccc(-c3nnn[nH]3)cc2)c(=O)[nH]1` were 4.20 and 4.12.
Taken in the same sequence, the figures for `Cn1cnc2c1c(=O)n(CCCCOc1ccc(-c3nnn[nH]3)cc1)c(=O)n2C` were 4.22 and 4.13.
Taken in the same sequence, the figures for `O=c1ccn(CCCOc2ccc(-c3nnn[nH]3)cc2)c(=O)[nH]1` were 4.41 and 4.27.
Turning to `Cn1c(=O)c2c(ncn2CCCCOc2ccc(-c3nnn[nH]3)cc2)n(C)c1=O`, the pIC50 was 4.35 in assay [1] and 4.23 in assay [2].
`O=c1ccn(CCCCOc2ccc(-c3nnn[nH]3)cc2)c(=O)[nH]1`: the negative-log IC50 (pIC50) is 4.59 in assay [1] and 4.45 in assay [2].
On to `Nc1ncnc2c1ncn2CCCCOc1ccc(-c2nnn[nH]2)cc1`, for which the negative-log IC50 (pIC50) was 4.42 in assay [1], 4.26 in assay [2] and 8.41 in assay [3].
In the case of `O=c1cnn(CCCOc2ccc(-c3nnn[nH]3)cc2)c(=O)[nH]1`, the pIC50 in assay [1] is 4.31; in assay [2], 4.18.
With `O=C1CCc2cc(OCCCCc3nnnn3C3CCCCC3)ccc2N1` [CILOSTAZOL], the negative-log IC50 (pIC50) in assay [3] is 8.41.
Turning to `CN(Cc1cnc2nc(N)nc(N)c2n1)c1ccc(C(=O)N[C@@H](CCC(=O)O)C(=O)O)cc1` [METHOTREXATE], the negative-log IC50 (pIC50) was 4.55 in assay [1] and 4.31 in assay [2].
